Measured values collected from several papers.
Protocols differ between the studies behind these lines.
Target: G protein-coupled receptor kinase 3 (GRK3, Homo sapiens, UniProt P35626)
Sequence (P35626 1-688, as in one of the studies): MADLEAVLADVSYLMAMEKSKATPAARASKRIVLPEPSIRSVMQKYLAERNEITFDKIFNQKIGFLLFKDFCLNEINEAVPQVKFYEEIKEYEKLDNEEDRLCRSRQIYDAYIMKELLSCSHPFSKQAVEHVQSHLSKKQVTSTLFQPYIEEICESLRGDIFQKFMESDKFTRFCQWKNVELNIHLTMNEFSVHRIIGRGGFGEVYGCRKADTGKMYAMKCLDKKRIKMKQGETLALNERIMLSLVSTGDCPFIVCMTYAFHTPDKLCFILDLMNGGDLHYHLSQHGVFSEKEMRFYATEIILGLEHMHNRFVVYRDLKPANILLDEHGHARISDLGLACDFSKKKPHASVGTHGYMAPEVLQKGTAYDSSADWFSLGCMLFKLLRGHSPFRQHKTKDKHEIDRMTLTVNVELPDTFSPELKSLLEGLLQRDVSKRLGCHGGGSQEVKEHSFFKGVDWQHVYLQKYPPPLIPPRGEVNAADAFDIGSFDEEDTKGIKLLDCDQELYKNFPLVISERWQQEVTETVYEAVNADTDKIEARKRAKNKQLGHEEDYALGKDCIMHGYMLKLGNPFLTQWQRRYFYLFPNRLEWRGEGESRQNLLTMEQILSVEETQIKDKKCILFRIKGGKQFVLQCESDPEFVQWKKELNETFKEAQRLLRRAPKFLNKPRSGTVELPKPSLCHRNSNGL

Compound	test	setting	remaining binding [%]
CN(C)c1nccc(-c2cnn3ncccc23)n1	binding	1 µM	89
Cc1nc(N2CC[C@@H](O)C2)ncc1-c1cc(C(F)(F)F)cc2[nH]ncc12	binding, competition with immobilised ligand	1 µM	87
C[C@@H](c1ccc(-n2cnc3c(N)ncnc32)cc1)N1CCc2nn(C)c(Cc3ccccc3)c2C1=O	binding, competition with immobilised ligand	0.1 µM	87
CN(C)C(=O)Cn1cc(-c2nc([C@@](C)(c3ccc(-c4cnc(N)nc4)cc3)C3CC3)no2)cn1	cell-free assay, competition with immobilised ligand	1 µM	86
CC1CCCN1c1nccc(-c2cnn3ncccc23)n1 (centres unmarked)	binding	1 µM	100
Nc1cnc(N2CCc3cc(S(=O)(=O)Nc4c(F)cc(Cl)cc4F)cc(N4CCCC4=O)c32)nc1	cell-free assay, competition with immobilised ligand	1 µM	100
O=C(c1ccc(Nc2ncc(Cl)c(-c3cc4ccccc4s3)n2)cc1)N1CCC(N2CCCC2)CC1	binding, competition with immobilised ligand	1 µM	63
CN(C)c1ncc(F)c(-c2cnn3ncccc23)n1	binding	1 µM	100
Nc1ncc2c(n1)-c1c([nH]c3ccc(C#CC4CC4)cc13)CCCC2	binding, competition with immobilised ligand	1 µM	97
CN(c1nccc(-c2cnn3ncccc23)n1)C1CC1	binding	1 µM	100
FC(F)(F)c1ccc2c(c1)nc(-c1cccnc1)n2C1CC1	cell-free assay, competition with immobilised ligand	1 µM	76
O=C(c1ccc(Nc2ncc(Cl)c(-c3ccc(Cl)s3)n2)cc1)N1CCC(N2CCCC2)CC1	binding, competition with immobilised ligand	1 µM	46
C[C@H]1CCN(c2nccc(-c3cnn4ncccc34)n2)C1	binding	1 µM	33
O=C(Nc1ccc(Oc2ccc(F)cc2)cc1)N1CCc2ncccc2[C@H]1c1ccc(F)cc1	cell-free assay, competition with immobilised ligand	1 µM	95
F[C@@H]1CCN(c2nccc(-c3cnn4ncccc34)n2)C1	binding	1 µM	13
O=C(Nc1cnc(Oc2ccc(F)cc2)nc1)N1CCc2ncccc2[C@@H]1c1ccc(F)cc1	cell-free assay, competition with immobilised ligand	1 µM	96
COc1cnc(Nc2cccc(S(N)(=O)=O)c2)nc1N1CCN(c2ccccc2)CC1	binding, competition with immobilised ligand	1 µM	72
O=C(NCCCN1CCOCC1)c1ccc(Nc2nccc(-c3cc4ccccc4s3)n2)cc1	binding, competition with immobilised ligand	1 µM	88
O=C(NCC1CCOCC1)c1n[nH]cc1NC(=O)c1c(F)cccc1F	binding, competition with immobilised ligand	1 µM	44
COc1ncc2cc3ccccc3nc2c1C#N	cell-free assay, competition with immobilised ligand	5 µM	53
